Source: ChEMBL document CHEMBL3421595, “Design and Synthesis of New α-Naphthoflavones as Cytochrome P450 (CYP) 1B1 Inhibitors To Overcome Docetaxel-Resistance Associated with CYP1B1 Overexpression” (J Med Chem, 2015)

Legend:
[1] = target: T1, Cytochrome P450 1B1 (Homo sapiens, UniProt Q16678); test: Inhibition of human CYP1B1 assessed as reduction in 7-ethoxyresorufin O-deethylation activity by fluorescence based EROD assay
T1 sequence (Q16678 whole entry): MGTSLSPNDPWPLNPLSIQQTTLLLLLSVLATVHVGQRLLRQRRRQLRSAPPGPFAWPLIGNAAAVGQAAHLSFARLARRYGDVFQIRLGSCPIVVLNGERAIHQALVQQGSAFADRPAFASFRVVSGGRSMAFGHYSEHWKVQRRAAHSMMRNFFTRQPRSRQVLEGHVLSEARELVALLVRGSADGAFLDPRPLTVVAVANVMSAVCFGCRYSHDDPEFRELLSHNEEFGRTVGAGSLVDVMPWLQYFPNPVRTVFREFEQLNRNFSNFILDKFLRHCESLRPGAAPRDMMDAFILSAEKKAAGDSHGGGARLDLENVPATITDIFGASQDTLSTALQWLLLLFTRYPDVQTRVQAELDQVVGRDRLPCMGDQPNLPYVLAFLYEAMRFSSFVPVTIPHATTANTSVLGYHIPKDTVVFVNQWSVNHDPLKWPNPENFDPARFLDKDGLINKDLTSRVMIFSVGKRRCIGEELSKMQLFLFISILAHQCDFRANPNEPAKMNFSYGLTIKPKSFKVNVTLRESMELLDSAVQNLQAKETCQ
In short: (§1)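 Recombinant human CYP1B1, 1A1 and 1A2 in a standard EROD assay. NADPH regeneration system: 1.3 mM NADP+, 3.3 mM G-6-P, 0.5 U/mL G6-PD. Incubation time 35 min for CYP1B1, 15 min for 1A1 and 50 min for 1A2. IC50 by Probit analysis; selectivity taken as the ratio of IC50 values.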

[2] = species: Homo sapiens; test: Selectivity index, ratio of IC50 for human CYP1A1 to IC50 for human CYP1B1
In short: as §1, with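 “assay. 7-Ethoxyresorufin fixed at 150 nM.” for “assay.”, “1A2. Resorufin fluorescence read at ex 545 / em 590 nm.” for “1A2.”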

[3] = target: T2, Cytochrome P450 1A2 (Homo sapiens, UniProt P05177); test: Inhibition of human CYP1A2 assessed as reduction in 7-ethoxyresorufin O-deethylation activity by fluorescence based EROD assay; assay type: ADME; in short: as §1
T2 sequence (P05177 whole entry): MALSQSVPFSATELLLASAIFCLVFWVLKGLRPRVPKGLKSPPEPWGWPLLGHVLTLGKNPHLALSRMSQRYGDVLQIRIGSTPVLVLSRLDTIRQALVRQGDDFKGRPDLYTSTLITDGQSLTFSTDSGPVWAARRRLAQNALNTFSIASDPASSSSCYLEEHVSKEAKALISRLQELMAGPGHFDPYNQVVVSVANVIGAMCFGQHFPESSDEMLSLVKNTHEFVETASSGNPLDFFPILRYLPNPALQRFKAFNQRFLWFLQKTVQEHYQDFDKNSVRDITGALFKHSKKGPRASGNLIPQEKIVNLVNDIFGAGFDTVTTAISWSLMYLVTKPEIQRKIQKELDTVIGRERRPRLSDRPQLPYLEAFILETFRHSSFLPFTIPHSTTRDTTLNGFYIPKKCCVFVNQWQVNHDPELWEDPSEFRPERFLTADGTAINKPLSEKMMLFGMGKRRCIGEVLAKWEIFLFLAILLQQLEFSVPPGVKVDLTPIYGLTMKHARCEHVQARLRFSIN

[4] = target: T3, Cytochrome P450 1A1 (Homo sapiens, UniProt P04798); test: Inhibition of human CYP1A1 assessed as reduction in 7-ethoxyresorufin O-deethylation activity by fluorescence based EROD assay; assay type: ADME
T3 sequence (P04798 whole entry): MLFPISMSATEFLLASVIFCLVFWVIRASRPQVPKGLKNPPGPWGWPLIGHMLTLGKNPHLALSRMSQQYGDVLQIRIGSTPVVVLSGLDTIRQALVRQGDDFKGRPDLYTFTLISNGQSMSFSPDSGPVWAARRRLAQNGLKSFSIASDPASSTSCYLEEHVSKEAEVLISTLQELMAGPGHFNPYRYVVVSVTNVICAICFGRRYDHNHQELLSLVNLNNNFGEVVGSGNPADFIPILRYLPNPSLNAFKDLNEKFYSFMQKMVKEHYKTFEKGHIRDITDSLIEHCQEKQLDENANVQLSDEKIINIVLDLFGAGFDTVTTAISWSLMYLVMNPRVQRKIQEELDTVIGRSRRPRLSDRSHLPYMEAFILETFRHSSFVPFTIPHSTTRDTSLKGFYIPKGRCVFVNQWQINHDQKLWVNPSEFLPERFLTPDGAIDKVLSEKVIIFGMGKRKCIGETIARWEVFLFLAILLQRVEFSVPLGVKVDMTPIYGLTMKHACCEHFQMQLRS
In short: as §1, with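 “assay. 7-Ethoxyresorufin fixed at 150 nM.” for “assay.”, “1A2. Resorufin fluorescence read at ex 545 / em 590 nm.” for “1A2.”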

[5] = species: Homo sapiens; test: Selectivity index, ratio of IC50 for human CYP1A2 to IC50 for human CYP1B1
In short: as §1, with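 “assay. 7-Ethoxyresorufin fixed at 150 nM.” for “assay.”, “1A2. Resorufin fluorescence read at ex 545 / em 590 nm.” for “1A2.”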

[6] = target: T1, Cytochrome P450 1B1; test: Potency index, ratio of IC50 for ANF to IC50 for compound against human CYP1B1 assessed as reduction in 7-ethoxyresorufin O-deethylation activity by fluorescence based EROD assay; settings: read-out: Ratio IC50
In short: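 Recombinant human CYP1B1 EROD assay with 150 nM 7-ethoxyresorufin. NADPH regeneration system (1.3 mM NADP+, 3.3 mM G-6-P, 0.5 U/mL G6-PD) replaced NADPH. Incubated 35 min; resorufin fluorescence read at ex 545/em 590 nm. IC50 by Probit analysis. ANF was the positive control in the same assay, and the index divides its IC50 by the compound's IC50.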

Row | Compound | IC50 [1] [nM] | IC50 [3] [nM] | IC50 [4] [nM] | Ratio IC50 [2] | Ratio IC50 [5] | selectivity ratio [6]
1 | COc1ccc(OC)c2c1c(OC)cc1c(=O)cc(-c3ccccc3O)oc12 | 62.9 | 50.6 | 12.1 | 0.19 | 0.8 | 
2 | COc1ccc(OC)c2c1c(OC)cc1c(=O)cc(-c3ccc(O)cc3)oc12 | 643 | 58.4 | 114 | 0.18 | 0.09 | 
3 | COc1ccc(OC)c2c1c(OC)cc1c(=O)c(O)c(-c3cccc(Cl)c3)oc12 | 3.5 | 42.5 | 46 | 13 | 12 | 
4 | COc1ccc(OC)c2c1c(OC)cc1c(=O)cc(-c3cccc(F)c3)oc12 |  | 36.7 | 11.5 | 267 | 853 | 
5 | COc1ccc(OC)c2c1c(OC)cc1c(=O)cc(-c3ccc(OCc4ccccc4)c(OCc4ccccc4)c3)oc12 | > 100000 | 96.9 | 535 |  |  | 
6 | COc1ccc(OC)c2c1c(OC)cc1c(=O)c(O)c(-c3ccccc3F)oc12 | 1.2 | 29.4 | 27.5 | 23 | 25 | 
7 | COc1ccc(OC)c2c1c(OC)cc1c(=O)cc(-c3ccccc3F)oc12 | 0.2 | 22.1 | 5.9 | 29.5 | 111 | 
8 | COc1cc(-c2cc(=O)c3cc(OC)c4c(OC)ccc(OC)c4c3o2)cc(OC)c1OC | 9.8 | 23.5 | 22.5 | 2.3 | 2.4 | 
9 | COc1ccc(OC)c2c1c(OC)cc1c(=O)cc(-c3cccc(Cl)c3)oc12 | 0.3 | 61.1 | 6.4 | 21 | 204 | 
10 | COc1ccc(OC)c2c1c(OC)cc1c(=O)c(OCCCCOC(=O)CN)c(-c3cccc(F)c3)oc12 | 37 | 122 | 70.2 | 1.9 | 3.3 | 
11 | COc1ccc(OC)c2c1c(OC)cc1c(=O)cc(-c3ccc(Cl)cc3)oc12 | 0.2 | 27.7 | 1.8 | 9 | 139 | 
12 | COc1ccc(OC)c2c1c(OC)cc1c(=O)c(OCCOC(=O)[C@H](C)N)c(-c3cccc(F)c3)oc12 | 98.4 | 85.9 | 39.4 | 0.4 | 0.87 | 
13 | COc1ccc(OC)c2c1c(OC)cc1c(=O)cc(-c3ccc(F)cc3)oc12 | 0.3 | 15.4 | 9.8 | 33 | 51 | 
14 | COc1ccc(OC)c2c1c(OC)cc1c(=O)c(O)c(-c3cccc(F)c3)oc12 | 0.3 | 26.5 | 66.9 | 223 | 88 | 
15 | COc1ccc(-c2cc(=O)c3cc(OC)c4c(OC)ccc(OC)c4c3o2)cc1OC | 2.5 | 19.3 | 11.5 | 4.6 | 7.7 | 

More lines, in order of falling IC50 [1], values ahead:

Row | IC50 [1] [nM] | IC50 [3] [nM] | IC50 [4] [nM] | Compound | Ratio IC50 [2] | Ratio IC50 [5] | selectivity ratio [6]
16 | 771 | 43 | 67.8 | COc1ccc(OC)c2c1c(OC)cc1c(=O)cc(-c3ccc(OCc4ccccc4)cc3)oc12 | 0.09 | 0.06 | 
17 | 114 | 68.3 | 192 | COc1ccc(OC)c2c1c(OC)cc1c(=O)c(OCCOC(=O)[C@@H](N)C(C)C)c(-c3cccc(F)c3)oc12 | 1.7 | 0.6 | 
18 | 68.8 | 120 | 36.2 | COc1ccc(OC)c2c1c(OC)cc1c(=O)c(OCCCCCCOC(=O)CN)c(-c3cccc(F)c3)oc12 | 0.53 | 1.7 | 
19 | 19.6 | 56.2 | 13.6 | COc1ccc(OC)c2c1c(OC)cc1c(=O)c(OCCOC(=O)CN)c(-c3cccc(F)c3)oc12 | 0.69 | 2.9 | 
20 | 12.3 | 129 | 20.2 | COc1ccc(OC)c2c1c(OC)cc1c(=O)c(OCCCCCCCCOC(=O)CN)c(-c3cccc(F)c3)oc12 | 1.6 | 10 | 
21 | 9 | 13.5 | 18.8 | COc1ccccc1-c1cc(=O)c2cc(OC)c3c(OC)ccc(OC)c3c2o1 | 2.1 | 1.5 | 
22 | 5 | 83.3 | 26.9 | COc1ccc(OC)c2c1c(OC)cc1c(=O)c(O)c(-c3ccc(Cl)cc3)oc12 | 5.4 | 17 | 
23 | 2.3 | 34.4 | 31.6 | COc1ccc(OC)c2c1c(OC)cc1c(=O)c(O)c(-c3ccccc3)oc12 | 14 | 15 | 
24 | 1.6 | 49.6 | 32.9 | COc1ccc(OC)c2c1c(OC)cc1c(=O)c(O)c(-c3ccccc3Cl)oc12 | 21 | 31 | 
25 | 1.1 | 58 | 19.2 | COc1ccc(OC)c2c1c(OC)cc1c(=O)cc(-c3ccccc3Cl)oc12 | 17.5 | 53 | 
26 | 1.1 | 16.4 | 12.9 | COc1ccc(-c2cc(=O)c3cc(OC)c4c(OC)ccc(OC)c4c3o2)cc1 | 12 | 15 | 
27 | 0.8 | 57.6 | 11.8 | COc1ccc(OC)c2c1c(OC)cc1c(=O)c(O)c(-c3ccc(F)cc3)oc12 | 15 | 72 | 
28 | 0.2 | 16.1 | 4.8 | COc1ccc(OC)c2c1c(OC)cc1c(=O)cc(-c3ccccc3)oc12 | 24 | 81 | 6
